The source made the active and inactive calls.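 How the source made its calls, unless noted: active means viability loss from added drug above about 55%, and viability with drug at most 40%, in both replicates (limit read from the data, passing the limit was not always enough); inconclusive means both conditions met in only one replicate; inactive means neither replicate meets both conditions.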

The source of these data is PubChem BioAssay.

Assay [1] in a line: HUVEC growth inhibition – cell-based, human, primary screen (AID 575;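 active means viability at or below 30% in both replicate assays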;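 further: 100% = median of untreated cell wells with 0.1% DMSO on each plate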). To be noted: HUVEC proliferation, CellTiter-Glo luminescence, 72 h; at 10 µM; stronger effect = lower value. The procedure, abridged: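 system = HUVEC primary cells | amount = 1250 cells/well | buffer or medium = supplemented EBM, 2% fetal bovine serum | dosing = single-point 10 µM, DMSO 0.1% final | times = 72 h compound incubation | detection = CTG luminescence | read-out = % viability relative to median vehicle-well signal on each plate | control set = vehicle and MePR control wells | format = collagen-coated 384-well format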

A short description of assay [2]: H69AR cell proliferation blockers – human, duplicate replicates, primary screen (AID 580;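 active means viability at or under a set limit in both replicates, limit being median viability minus 3 SD, cut at about 48% in these data, passing the limit was not always enough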;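 further: 100% = mean luminescence of untreated wells and 0% = no signal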). To be noted: H69AR lung tumor cells viability, ATP luminescence, 72 h; at 10 µM; stronger effect = lower value.
Assay [3] can be described thus: MRP1 drug-resistance reversers in H69AR cells – cell-based, doxorubicin co-treatment, pilot screen (AID 601). To be noted: CellTiter-Glo, 72 h, at 10 µM; for differential viability (reversal): stronger effect = higher value.
Assay [4] in a line: yeast transport mutant growth inhibition pilot in 384-well plates, post-Golgi transport modulator project (AID 636; in the data active means inhibition above about 31%). The note with it: absorbance 615 nm, about 18 h, stronger effect = higher value.
Assay [5] can be described thus: growth suppression of yeast trafficking mutant, preliminary HTS, modulators of trafficking downstream of Golgi apparatus project, 1536-format plate, OD 615 nm (AID 637; in the data active means inhibition above about 30%). To be noted: yeast transport mutant growth, absorbance 615 nm, 18 h; stronger effect = higher value.
[6] abbreviates: H69AR cells + 2 uM doxorubicin, measured here: viability with 2 uM doxorubicin, stronger effect = lower value.
The mark [7] stands for this setting: H69AR cells, compound alone cytotoxicity.

As to `COc1ccc(N2CCN(c3oc(COc4ccccc4)nc3C#N)CC2)cc1`, the viability in assay [1] is 84.1% (inactive); in assay [2] it was 101% (inactive); in assay [3] (setting [6]), 103%; in assay [3] (setting [7]), 101%. The differential viability (reversal) in assay [3] (H69AR cells + 2 uM doxorubicin) was -2.02% (inactive). In addition, the inhibition in assay [4] was -5.19% (inactive); in assay [5], 0.95% (inactive).
As to `COCCn1nnnc1C(C(C)C)N(Cc1cccnc1)Cc1ccccc1Cl` (stereo not given), the viability in assay [1] is 96.4% (inactive); in assay [2], 83.8% (inactive); in assay [3] (setting [6]) it was 49%; in assay [3] (setting [7]), 83.8%. The differential viability (reversal) in assay [3] (H69AR cells + 2 uM doxorubicin) was 34.7% (inactive). Besides, the inhibition is -2.34% (inactive) in assay [4] and 2.06% (inactive) in assay [5].
Regarding `COc1ccccc1-c1nc(C(F)(F)F)c(OC)o1`, the viability in assay [1] is 104% (inactive); in assay [2], 91.9% (inactive); in assay [3] (setting [6]), 81.6%; in assay [3] (setting [7]), 91.9%. Also, the differential viability (reversal) in assay [3] (H69AR cells + 2 uM doxorubicin) is 10.3% (inactive). Further, the inhibition in assay [4] was -1.97% (inactive); in assay [5], 17.9% (inactive).
As to `CN1CCN(CC#CCC(O)(c2ccccc2)C2CCCC2)CC1` (stereo not given), the viability is 102% (inactive) in assay [1], 91.7% (inactive) in assay [2], 90.5% in assay [3] (setting [6]) and 91.7% in assay [3] (setting [7]). Further, the differential viability (reversal) in assay [3] (H69AR cells + 2 uM doxorubicin) was 1.13% (inactive). Further, the inhibition is -6.4% (inactive) in assay [4] and -2.38% (inactive) in assay [5].
For `O=C(NC(NC1CCS(=O)(=O)C1)C(=O)c1cccs1)c1ccccc1` (stereo not given), the viability in assay [1] was 106% (inactive); in assay [2], 106% (inactive); in assay [3] (setting [6]) it was 98.2%; in assay [3] (setting [7]) it was 106%. Moreover, the differential viability (reversal) in assay [3] (H69AR cells + 2 uM doxorubicin) is 7.72% (inactive). The inhibition in assay [4] was -1.17% (inactive); in assay [5], -3.33% (inactive).
With `CCc1nnc(NC(=O)CSc2nnc(Cc3ccccc3)n2-c2ccc(OC)cc2)s1`, the viability is 92.9% (inactive) in assay [1], 84.6% (inactive) in assay [2], 90.9% in assay [3] (setting [6]) and 84.6% in assay [3] (setting [7]). The differential viability (reversal) in assay [3] (H69AR cells + 2 uM doxorubicin) was -6.38% (inactive). Also, the inhibition in assay [4] was -5.79% (inactive); in assay [5], -0.63% (inactive).
As to `O=c1c2ccccc2c(C=Nc2ccc(Cl)cn2)c(O)n1-c1cc(Cl)ccc1N1CCOCC1`, the viability in assay [1] was 91.7% (inactive); in assay [2], 89.1% (inactive); in assay [3] (setting [6]), 81.8%; in assay [3] (setting [7]) it was 89.1%. The differential viability (reversal) in assay [3] (H69AR cells + 2 uM doxorubicin) is 7.31% (inactive). The inhibition was -0.65% (inactive) in assay [4] and -3.49% (inactive) in assay [5].
`CCOC(=O)N1CCN(C(=O)C(NS(=O)(=O)c2cccc3nsnc23)c2ccccc2)CC1` (stereo not given): the viability is 100% (inactive) in assay [1], 94.2% (inactive) in assay [2], 101% in assay [3] (setting [6]) and 94.2% in assay [3] (setting [7]). In addition, in assay [3] (H69AR cells + 2 uM doxorubicin), the differential viability (reversal) was -6.95% (inactive). The inhibition in assay [4] is -3.38% (inactive); in assay [5], -0.63% (inactive).
With `COc1cccc(/C(O)=C2/C(=O)C(=O)N(CCN3CCOCC3)C2c2cccnc2)c1` (stereo not given), the viability in assay [1] was 98.9% (inactive); in assay [2] it was 93.6% (inactive); in assay [3] (setting [6]) it was 92.8%; in assay [3] (setting [7]) it was 93.6%. Further, the differential viability (reversal) in assay [3] (H69AR cells + 2 uM doxorubicin) was 0.755% (inactive). Moreover, the inhibition in assay [4] was 2.99% (inactive); in assay [5], -3.02% (inactive).
In the case of `S=c1[nH]c2ccc(Cl)cc2[nH]1`, the viability was 67.4% (inactive) in assay [1], 84.9% (inactive) in assay [2], 78.7% in assay [3] (setting [6]) and 84.9% in assay [3] (setting [7]). For the same compound, the differential viability (reversal) in assay [3] (H69AR cells + 2 uM doxorubicin) is 6.16% (inactive). In addition, the inhibition in assay [4] is -3.42% (inactive); in assay [5], 6.35% (inactive).
In the case of `c1ccc2c(c1)C(=Nn1cnnc1)c1ccccc1-2`, the viability is 92.3% (inactive) in assay [1], 92.4% (inactive) in assay [2], 96.7% in assay [3] (setting [6]) and 92.4% in assay [3] (setting [7]). For the same compound, the differential viability (reversal) in assay [3] (H69AR cells + 2 uM doxorubicin) is -4.35% (inactive). Also, the inhibition in assay [4] is -0.39% (inactive); in assay [5], -3.02% (inactive).
In the case of `CC(=O)C1=C(C)NC(=O)NC1c1cccc(O)c1` (stereo not given), the viability is 99.8% (inactive) in assay [1], 94.4% (inactive) in assay [2], 86.3% in assay [3] (setting [6]) and 94.4% in assay [3] (setting [7]). Moreover, in assay [3] (H69AR cells + 2 uM doxorubicin), the differential viability (reversal) was 8.07% (inactive). Also, the inhibition is -2.93% (inactive) in assay [4] and 0.16% (inactive) in assay [5].
Turning to `O=C(Sc1nnnn1C1CCCCC1)c1cccs1`, the viability was 102% (inactive) in assay [1], 98.7% (inactive) in assay [2], 92.5% in assay [3] (setting [6]) and 98.7% in assay [3] (setting [7]). In addition, the differential viability (reversal) in assay [3] (H69AR cells + 2 uM doxorubicin) is 6.21% (inactive). The inhibition in assay [4] was -6.53% (inactive); in assay [5], 3.81% (inactive).
Turning to `O=C(c1cc(-c2cccc(O)c2)on1)N1CCN(C(c2ccccc2)c2ccccc2)CC1`, the viability was 98.8% (inactive) in assay [1], 26.8% (active) in assay [2], 22.4% in assay [3] (setting [6]) and 26.8% in assay [3] (setting [7]). For the same compound, in assay [3] (H69AR cells + 2 uM doxorubicin), the differential viability (reversal) was 4.38% (inactive). Moreover, the inhibition in assay [4] was 0.26% (inactive); in assay [5], -3.5% (inactive).
Take `O=C(CCNC(=O)c1ccc(Br)o1)NC1CCCC1`: the viability in assay [1] is 87% (inactive); in assay [2], 95.1% (inactive); in assay [3] (setting [6]) it was 78.2%; in assay [3] (setting [7]), 95.1%. In assay [3] (H69AR cells + 2 uM doxorubicin), the differential viability (reversal) was 16.9% (inactive). Further, the inhibition was -4.4% (inactive) in assay [4] and 4.29% (inactive) in assay [5].
Consider `COCCn1c(N)c(C(=O)Nc2sc3c(c2C(=O)OC)CCCC3)c2nc3ccccc3nc21`, for which the viability in assay [1] was 82.6% (inactive); in assay [2] it was 92.3% (inactive); in assay [3] (setting [6]) it was 92.7%; in assay [3] (setting [7]) it was 92.3%. The differential viability (reversal) in assay [3] (H69AR cells + 2 uM doxorubicin) is -0.35% (inactive). Further, the values for the inhibition in assay [4] and in assay [5] were -4.42% (inactive) and 3.65% (inactive), respectively.
Take `COc1oc(-c2ccccc2)nc1C(F)(F)F`: the viability in assay [1] was 94.3% (inactive); in assay [2], 109% (inactive); in assay [3] (setting [6]), 99.9%; in assay [3] (setting [7]) it was 109%. Further, the differential viability (reversal) in assay [3] (H69AR cells + 2 uM doxorubicin) is 9.45% (inactive). Further, the inhibition in assay [4] is -3.82% (inactive); in assay [5], -2.38% (inactive).
Consider `Cc1[nH]nc2c1C1(CCN(C(=O)c3ccccc3)CC1)C(C#N)=C(N)O2`, for which the viability was 104% (inactive) in assay [1], 98.7% (inactive) in assay [2], 95.7% in assay [3] (setting [6]) and 98.7% in assay [3] (setting [7]). In addition, in assay [3] (H69AR cells + 2 uM doxorubicin), the differential viability (reversal) was 3.04% (inactive). The inhibition in assay [4] was 0.52% (inactive); in assay [5] it was 6.83% (inactive).
For the compound `COc1cc(S(=O)(=O)N(C)C)ccc1F`, the viability in assay [1] was 95.4% (inactive); in assay [2], 91.7% (inactive); in assay [3] (setting [6]), 82.1%; in assay [3] (setting [7]), 91.7%. The differential viability (reversal) in assay [3] (H69AR cells + 2 uM doxorubicin) was 9.55% (inactive). The values for the inhibition in assay [4] and in assay [5] were -6.67% (inactive) and 3.65% (inactive), respectively.
For the compound `CCOC(=O)CCC(=O)c1c(C)oc2ccc(OC)cc12`, the viability in assay [1] is 81.8% (inactive); in assay [2], 88.4% (inactive); in assay [3] (setting [6]), 93.4%; in assay [3] (setting [7]) it was 88.4%. Moreover, the differential viability (reversal) in assay [3] (H69AR cells + 2 uM doxorubicin) was -5% (inactive). Further, the inhibition in assay [4] is 1.04% (inactive); in assay [5], 13.3% (inactive).
